Measurements as given in the M2OR odorant receptor database.

Legend:
Settings in all cases: stereoisomer not certain
UniProt Q8VGC6 = molecular target: T1, UniProt Q8VGC6
T1 sequence (whole entry): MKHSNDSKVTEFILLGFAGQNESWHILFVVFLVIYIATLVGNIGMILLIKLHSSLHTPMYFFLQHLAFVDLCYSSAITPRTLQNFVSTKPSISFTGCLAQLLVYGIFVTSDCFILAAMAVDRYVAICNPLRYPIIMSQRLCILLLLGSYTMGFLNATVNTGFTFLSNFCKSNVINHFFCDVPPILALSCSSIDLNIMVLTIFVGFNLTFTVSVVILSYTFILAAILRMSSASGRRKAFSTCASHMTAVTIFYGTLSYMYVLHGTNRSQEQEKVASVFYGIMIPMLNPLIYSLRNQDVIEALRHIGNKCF
Summary of the method: (§1)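 Each entry records the cell line, G-protein, co-transfected protein and tags used. Methods varied with the source, often transient luciferase assays in mammalian cell lines. A receptor–molecule pair is called responsive (active) if the original authors judged its signal statistically different from baseline and non-responsive (inactive) otherwise.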

UniProt Q8VGD7 = molecular target: T2, UniProt Q8VGD7
T2 sequence (whole entry): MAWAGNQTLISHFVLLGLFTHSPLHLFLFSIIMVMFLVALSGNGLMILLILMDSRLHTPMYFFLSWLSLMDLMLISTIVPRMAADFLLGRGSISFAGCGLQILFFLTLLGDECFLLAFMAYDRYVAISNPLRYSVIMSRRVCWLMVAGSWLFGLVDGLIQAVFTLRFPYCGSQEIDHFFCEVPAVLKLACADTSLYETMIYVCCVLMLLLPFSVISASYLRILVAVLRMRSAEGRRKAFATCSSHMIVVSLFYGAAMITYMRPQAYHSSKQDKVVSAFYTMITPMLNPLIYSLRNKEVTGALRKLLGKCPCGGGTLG
Summary of the method: as §1

UniProt Q8VGH1 = molecular target: T3, UniProt Q8VGH1
T3 sequence (whole entry): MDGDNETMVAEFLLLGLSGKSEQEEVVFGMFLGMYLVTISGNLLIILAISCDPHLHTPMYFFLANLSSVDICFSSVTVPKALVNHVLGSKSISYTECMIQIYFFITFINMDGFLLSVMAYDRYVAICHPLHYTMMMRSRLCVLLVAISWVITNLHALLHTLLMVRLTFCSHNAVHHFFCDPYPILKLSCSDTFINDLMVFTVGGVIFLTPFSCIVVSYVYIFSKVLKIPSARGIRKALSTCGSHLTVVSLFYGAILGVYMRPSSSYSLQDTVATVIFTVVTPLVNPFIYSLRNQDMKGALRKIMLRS
Summary of the method: as §1

UniProt Q8VGJ1 = molecular target: T4, UniProt Q8VGJ1
T4 sequence (whole entry): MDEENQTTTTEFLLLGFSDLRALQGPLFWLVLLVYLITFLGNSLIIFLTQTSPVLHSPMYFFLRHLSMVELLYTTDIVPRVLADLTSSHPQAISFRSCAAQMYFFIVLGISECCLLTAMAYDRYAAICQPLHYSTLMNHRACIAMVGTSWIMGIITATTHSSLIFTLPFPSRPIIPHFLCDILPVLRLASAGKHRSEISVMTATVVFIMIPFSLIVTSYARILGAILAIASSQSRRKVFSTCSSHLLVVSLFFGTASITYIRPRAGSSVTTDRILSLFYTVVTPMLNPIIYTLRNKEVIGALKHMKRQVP
Summary of the method: as §1

UniProt Q8VGJ3 = molecular target: T5, UniProt Q8VGJ3
T5 sequence (whole entry): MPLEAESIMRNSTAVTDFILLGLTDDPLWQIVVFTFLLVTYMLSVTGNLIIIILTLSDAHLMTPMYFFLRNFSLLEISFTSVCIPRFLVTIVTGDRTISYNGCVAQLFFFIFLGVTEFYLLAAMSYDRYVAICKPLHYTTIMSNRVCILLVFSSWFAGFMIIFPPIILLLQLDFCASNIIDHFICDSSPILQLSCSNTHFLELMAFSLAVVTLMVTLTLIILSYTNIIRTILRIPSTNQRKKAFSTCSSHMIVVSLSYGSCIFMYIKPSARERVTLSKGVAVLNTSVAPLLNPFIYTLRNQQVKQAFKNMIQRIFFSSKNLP
Summary of the method: as §1

UniProt Q8VGJ5 = molecular target: T6, UniProt Q8VGJ5
T6 sequence (whole entry): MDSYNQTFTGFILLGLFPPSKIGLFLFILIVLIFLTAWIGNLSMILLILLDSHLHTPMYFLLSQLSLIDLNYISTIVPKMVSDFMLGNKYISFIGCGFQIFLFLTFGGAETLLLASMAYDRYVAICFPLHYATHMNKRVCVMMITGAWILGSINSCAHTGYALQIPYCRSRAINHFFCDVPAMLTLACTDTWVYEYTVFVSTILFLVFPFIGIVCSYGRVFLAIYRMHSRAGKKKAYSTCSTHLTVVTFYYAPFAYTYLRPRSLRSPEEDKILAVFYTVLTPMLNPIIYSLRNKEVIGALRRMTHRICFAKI
Summary of the method: as §1

UniProt Q8VGL0 = molecular target: T7, UniProt Q8VGL0
T7 sequence (whole entry): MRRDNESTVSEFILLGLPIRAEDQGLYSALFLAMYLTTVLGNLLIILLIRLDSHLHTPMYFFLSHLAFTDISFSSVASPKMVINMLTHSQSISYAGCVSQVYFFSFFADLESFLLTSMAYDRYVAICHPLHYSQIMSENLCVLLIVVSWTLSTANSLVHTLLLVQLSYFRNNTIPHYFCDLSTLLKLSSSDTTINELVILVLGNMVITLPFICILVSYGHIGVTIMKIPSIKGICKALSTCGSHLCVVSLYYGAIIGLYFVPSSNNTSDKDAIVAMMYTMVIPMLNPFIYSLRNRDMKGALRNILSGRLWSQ
Summary of the method: as §1

UniProt Q8VGL7 = molecular target: T8, UniProt Q8VGL7
T8 sequence (whole entry): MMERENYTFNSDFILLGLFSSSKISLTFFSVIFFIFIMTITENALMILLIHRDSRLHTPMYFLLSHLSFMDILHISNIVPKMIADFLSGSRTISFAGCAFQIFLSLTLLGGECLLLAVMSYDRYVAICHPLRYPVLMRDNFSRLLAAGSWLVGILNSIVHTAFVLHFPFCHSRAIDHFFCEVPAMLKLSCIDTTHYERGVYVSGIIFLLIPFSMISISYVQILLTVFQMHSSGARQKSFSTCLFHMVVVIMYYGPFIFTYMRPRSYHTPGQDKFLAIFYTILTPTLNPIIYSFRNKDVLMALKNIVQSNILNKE
Summary of the method: as §1

UniProt Q8VGM2 = molecular target: T9, UniProt Q8VGM2
T9 sequence (whole entry): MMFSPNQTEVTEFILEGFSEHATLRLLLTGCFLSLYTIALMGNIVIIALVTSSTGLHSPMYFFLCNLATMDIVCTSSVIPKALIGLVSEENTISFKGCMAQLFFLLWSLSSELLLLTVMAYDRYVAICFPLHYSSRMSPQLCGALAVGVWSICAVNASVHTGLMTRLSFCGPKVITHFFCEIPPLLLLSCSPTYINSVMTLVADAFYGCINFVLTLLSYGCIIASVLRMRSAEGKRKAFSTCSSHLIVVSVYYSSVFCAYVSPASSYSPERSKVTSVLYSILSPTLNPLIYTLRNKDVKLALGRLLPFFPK
Summary of the method: as §1

UniProt Q8VGP6 = molecular target: T10, UniProt Q8VGP6
T10 sequence (whole entry): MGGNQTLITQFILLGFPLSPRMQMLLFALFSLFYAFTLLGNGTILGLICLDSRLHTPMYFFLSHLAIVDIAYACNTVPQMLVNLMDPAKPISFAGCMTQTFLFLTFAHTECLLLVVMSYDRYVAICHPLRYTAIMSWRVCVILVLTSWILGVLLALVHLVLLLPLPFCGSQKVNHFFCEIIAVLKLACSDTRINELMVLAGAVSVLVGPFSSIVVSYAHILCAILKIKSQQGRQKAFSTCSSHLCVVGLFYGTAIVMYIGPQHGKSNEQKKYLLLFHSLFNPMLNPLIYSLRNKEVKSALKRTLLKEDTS
Summary of the method: as §1

UniProt Q8VGQ3 = molecular target: T11, UniProt Q8VGQ3
T11 sequence (whole entry): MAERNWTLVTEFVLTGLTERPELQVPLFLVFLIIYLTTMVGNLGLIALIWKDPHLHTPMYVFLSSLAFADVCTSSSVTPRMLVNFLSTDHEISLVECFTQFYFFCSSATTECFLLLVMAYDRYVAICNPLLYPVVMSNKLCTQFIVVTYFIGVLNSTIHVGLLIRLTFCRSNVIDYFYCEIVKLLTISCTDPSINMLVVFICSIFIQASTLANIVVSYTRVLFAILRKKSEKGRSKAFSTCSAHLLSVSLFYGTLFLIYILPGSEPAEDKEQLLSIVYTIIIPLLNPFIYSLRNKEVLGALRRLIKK
Summary of the method: as §1

UniProt Q8VGT4 = molecular target: T12, UniProt Q8VGT4
T12 sequence (whole entry): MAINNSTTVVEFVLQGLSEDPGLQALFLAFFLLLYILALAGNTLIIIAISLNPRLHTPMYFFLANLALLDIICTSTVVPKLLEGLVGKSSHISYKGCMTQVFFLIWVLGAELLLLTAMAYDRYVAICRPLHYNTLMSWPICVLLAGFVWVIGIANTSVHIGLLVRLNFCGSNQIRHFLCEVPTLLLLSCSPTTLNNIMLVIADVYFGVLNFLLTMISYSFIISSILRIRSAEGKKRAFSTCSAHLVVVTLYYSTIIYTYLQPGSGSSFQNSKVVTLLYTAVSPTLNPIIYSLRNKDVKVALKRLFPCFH
Summary of the method: as §1

UniProt Q8VGU3 = molecular target: T13, UniProt Q8VGU3
T13 sequence (whole entry): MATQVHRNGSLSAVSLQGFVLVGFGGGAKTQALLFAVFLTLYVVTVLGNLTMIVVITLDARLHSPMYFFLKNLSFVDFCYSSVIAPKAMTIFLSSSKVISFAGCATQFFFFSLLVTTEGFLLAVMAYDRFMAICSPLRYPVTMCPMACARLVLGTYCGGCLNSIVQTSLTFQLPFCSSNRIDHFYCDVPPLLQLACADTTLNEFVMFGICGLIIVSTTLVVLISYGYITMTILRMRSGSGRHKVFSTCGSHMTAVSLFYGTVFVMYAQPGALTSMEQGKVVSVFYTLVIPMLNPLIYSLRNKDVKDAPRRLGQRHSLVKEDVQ
Summary of the method: as §1

UniProt Q8VGV1 = molecular target: T14, UniProt Q8VGV1
T14 sequence (whole entry): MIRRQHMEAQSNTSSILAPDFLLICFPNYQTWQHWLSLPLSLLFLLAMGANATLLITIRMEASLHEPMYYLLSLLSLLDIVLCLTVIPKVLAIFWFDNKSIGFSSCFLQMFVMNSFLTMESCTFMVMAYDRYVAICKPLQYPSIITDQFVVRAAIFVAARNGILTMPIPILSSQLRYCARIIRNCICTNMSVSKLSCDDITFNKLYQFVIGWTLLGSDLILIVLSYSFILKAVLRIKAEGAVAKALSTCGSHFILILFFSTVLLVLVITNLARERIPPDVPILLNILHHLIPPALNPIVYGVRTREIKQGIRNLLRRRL
Summary of the method: as §1

UniProt Q8VGV7 = molecular target: T15, UniProt Q8VGV7
T15 sequence (whole entry): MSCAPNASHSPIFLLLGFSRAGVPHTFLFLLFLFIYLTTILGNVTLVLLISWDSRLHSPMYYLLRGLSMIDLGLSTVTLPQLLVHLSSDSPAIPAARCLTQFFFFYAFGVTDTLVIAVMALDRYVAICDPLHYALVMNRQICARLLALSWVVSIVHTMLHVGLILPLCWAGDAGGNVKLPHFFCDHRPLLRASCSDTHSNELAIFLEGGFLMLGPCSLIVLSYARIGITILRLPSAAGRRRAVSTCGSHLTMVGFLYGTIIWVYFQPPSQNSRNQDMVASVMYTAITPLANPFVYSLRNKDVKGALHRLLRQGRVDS
Summary of the method: as §1

UniProt Q8VGX3 = molecular target: T16, UniProt Q8VGX3
T16 sequence (whole entry): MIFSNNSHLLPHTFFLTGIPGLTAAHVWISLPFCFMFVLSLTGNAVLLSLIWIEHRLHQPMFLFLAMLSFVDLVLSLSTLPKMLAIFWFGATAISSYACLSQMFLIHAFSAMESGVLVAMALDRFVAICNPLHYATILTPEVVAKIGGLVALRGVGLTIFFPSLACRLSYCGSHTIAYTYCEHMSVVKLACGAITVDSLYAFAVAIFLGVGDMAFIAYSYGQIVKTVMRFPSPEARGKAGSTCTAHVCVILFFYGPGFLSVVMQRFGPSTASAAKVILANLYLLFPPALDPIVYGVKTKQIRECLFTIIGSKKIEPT
Summary of the method: as §1

UniProt Q8VGX5 = molecular target: T17, UniProt Q8VGX5
T17 sequence (whole entry): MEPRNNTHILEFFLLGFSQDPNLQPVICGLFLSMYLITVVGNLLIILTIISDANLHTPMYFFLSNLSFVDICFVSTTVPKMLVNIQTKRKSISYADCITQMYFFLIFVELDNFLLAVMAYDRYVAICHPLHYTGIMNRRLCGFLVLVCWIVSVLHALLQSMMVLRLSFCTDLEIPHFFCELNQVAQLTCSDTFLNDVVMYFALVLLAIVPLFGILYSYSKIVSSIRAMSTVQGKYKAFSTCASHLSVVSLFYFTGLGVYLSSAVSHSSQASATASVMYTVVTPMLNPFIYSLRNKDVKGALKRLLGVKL
Summary of the method: as §1

Measured: odorant receptor agonist call

CCCCCOC(=O)CCCCC
inactive: all assays above

O=C(c1ccccc1)c1ccccc1
active: UniProt Q8VGJ1
inactive: all other assays above
